Results on four compounds are retold here after ChEMBL document CHEMBL3244074, “2-Indanpropionic acids: structural leads for prostaglandin F2alpha antagonist development” (J Med Chem, 1979).

SMILES strings stand for the structures. Active and inactive are the calls of the source. The rule behind the calls is not given here.

Sequence of Prostaglandin F2-alpha receptor (Mus musculus) (P43117 whole entry): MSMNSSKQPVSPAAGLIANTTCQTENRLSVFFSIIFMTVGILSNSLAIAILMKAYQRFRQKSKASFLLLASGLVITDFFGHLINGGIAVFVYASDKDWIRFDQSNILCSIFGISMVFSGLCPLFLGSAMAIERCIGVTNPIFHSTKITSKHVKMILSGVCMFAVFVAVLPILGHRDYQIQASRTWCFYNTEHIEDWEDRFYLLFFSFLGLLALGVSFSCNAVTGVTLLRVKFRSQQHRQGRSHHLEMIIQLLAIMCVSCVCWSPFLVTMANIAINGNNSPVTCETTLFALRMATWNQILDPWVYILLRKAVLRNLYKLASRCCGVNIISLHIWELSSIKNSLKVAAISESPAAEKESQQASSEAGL

For one experiment, the target named is Prostaglandin F2-alpha receptor (Mus musculus) (UniProt P43117). The experiment is described as follows: Antagonist activity at prostaglandin F2-alpha receptor in isolated Albino mouse ileum assessed as inhibition of acetylcholine-induced spasmogenic effect at 10^-4 M preincubated for 3 mins followed by acetylcholine challenge relative to control. Format: tissue-based. The essentials:
(§1)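 Mouse ileum came from female albinos (20-25 g) killed by cervical dislocation and was held under 200 mg tension in 37 °C baths for isotonic recording, with 30-min equilibration. A control acetylcholine contraction was obtained, then three washes. Compound was in contact for 3 min before acetylcholine challenge and contraction recording. After 5 min there were three washes and the control response was redetermined.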
In the case of `CCCC1(CCC(=O)O)Cc2cc3c(cc2C1=O)OCO3` (centres undefined), the inhibition entry was “inactive”.

With `CCCC1(CCC(=O)O)Cc2cc3c(cc2C1)OCO3`, the inhibition entry was “inactive”.

As for `CCCC1(CCC(=O)O)Cc2cc(OCc3ccccc3)c(OCc3ccccc3)cc2C1=O` (centres undefined), the inhibition is 70%.

Turning to `CCCC1(CCC(=O)O)Cc2ccc(OC)cc2C1=O` (centres undefined), the inhibition result was “inactive”.

Another experiment shares this target. The experiment is described as follows: Antagonist activity at prostaglandin F2-alpha receptor in isolated Albino mouse ileum assessed as inhibition of KCl-induced spasmogenic effect at 10^-4 M preincubated for 3 mins followed by KCl challenge relative to control. It is filed as tissue-based. A digest of the protocol:
(§2)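 Ileum sections were taken from female albino mice (20-25 g) killed by cervical dislocation and mounted in 37 °C baths under 200 mg tension, with isotonic contraction recording after a 30-min equilibration. A control contraction to KCl (54 mM bath) was followed by three washes. Compound was left on the tissue for 3 min, then KCl was re-added and the contraction recorded. After 5 min the tissue was washed three times and the control response repeated.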
Turning to `CCCC1(CCC(=O)O)Cc2cc3c(cc2C1=O)OCO3` (centres undefined), the inhibition entry is “inactive”.

On to `CCCC1(CCC(=O)O)Cc2cc3c(cc2C1)OCO3`, for which the inhibition entry is “inactive”.

For the compound `CCCC1(CCC(=O)O)Cc2cc(OCc3ccccc3)c(OCc3ccccc3)cc2C1=O` (centres undefined), the inhibition was determined as 70%.

On to `CCCC1(CCC(=O)O)Cc2ccc(OC)cc2C1=O` (centres undefined), for which the inhibition result is “inactive”.

For a further experiment the target is unchanged. The experiment is described as follows: Antagonist activity at prostaglandin F2-alpha receptor in isolated Albino mouse ileum assessed as inhibition of PGF2alpha-induced spasmogenic effect at 10^-4 M preincubated for 3 mins followed by PGF2alpha challenge relative to control. It is filed as tissue-based. A digest of the protocol:
(§3)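 This used female albino mouse ileum (20-25 g animals, killed by cervical dislocation), recorded isotonically under 200 mg tension at 37 °C after 30-min equilibration. A control PGF2α contraction was obtained and the bath washed three times. Compound was applied for 3 min before PGF2α challenge, and the contraction was recorded. Washing three times after 5 min was followed by a repeat PGF2α control response.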
Take `CCCC1(CCC(=O)O)Cc2cc3c(cc2C1=O)OCO3` (centres undefined): the inhibition turned out to be 20%.

On to `CCCC1(CCC(=O)O)Cc2cc3c(cc2C1)OCO3`, for which the inhibition is 20%.

As for `CCCC1(CCC(=O)O)Cc2cc(OCc3ccccc3)c(OCc3ccccc3)cc2C1=O` (centres undefined), the inhibition entry is “Active”.

As to `CCCC1(CCC(=O)O)Cc2ccc(OC)cc2C1=O` (centres undefined), the inhibition is 20%.

A further experiment has the same target. The experiment in a line: Antagonist activity at prostaglandin F2-alpha receptor in isolated Albino mouse ileum assessed as inhibition of acetylcholine-induced spasmogenic effect at. Format: tissue-based. A digest of the protocol: as §1
For `CCCC1(CCC(=O)O)Cc2cc3c(cc2C1=O)OCO3` (centres undefined), the inhibition result is “inactive”.

With `CCCC1(CCC(=O)O)Cc2cc3c(cc2C1)OCO3`, the inhibition entry was “inactive”.

In the case of `CCCC1(CCC(=O)O)Cc2cc(OCc3ccccc3)c(OCc3ccccc3)cc2C1=O` (centres undefined), the inhibition entry was “Active”.

Consider `CCCC1(CCC(=O)O)Cc2ccc(OC)cc2C1=O` (centres undefined), for which the inhibition entry was “inactive”.

The target is the same in another experiment. The experiment in a line: Antagonist activity at prostaglandin F2-alpha receptor in isolated Albino mouse ileum assessed as inhibition of KCl-induced spasmogenic effect at. Format: tissue-based. The essentials:
as §2
In the case of `CCCC1(CCC(=O)O)Cc2cc3c(cc2C1=O)OCO3` (centres undefined), the inhibition entry was “inactive”.

Consider `CCCC1(CCC(=O)O)Cc2cc3c(cc2C1)OCO3`, for which the inhibition result was “inactive”.

Regarding `CCCC1(CCC(=O)O)Cc2cc(OCc3ccccc3)c(OCc3ccccc3)cc2C1=O` (centres undefined), the inhibition result was “Active”.

For the compound `CCCC1(CCC(=O)O)Cc2ccc(OC)cc2C1=O` (centres undefined), the inhibition entry was “inactive”.

For a further experiment the target is unchanged. The experiment is described as follows: Antagonist activity at prostaglandin F2-alpha receptor in isolated Albino mouse ileum assessed as inhibition of PGF2alpha-induced spasmogenic effect at. Format: tissue-based. The essentials:
as §3
Take `CCCC1(CCC(=O)O)Cc2cc3c(cc2C1=O)OCO3` (centres undefined): the inhibition result is “inactive”.

Regarding `CCCC1(CCC(=O)O)Cc2cc3c(cc2C1)OCO3`, the inhibition result was “inactive”.

`CCCC1(CCC(=O)O)Cc2cc(OCc3ccccc3)c(OCc3ccccc3)cc2C1=O` (centres undefined): the inhibition entry was “Active”.

As to `CCCC1(CCC(=O)O)Cc2ccc(OC)cc2C1=O` (centres undefined), the inhibition entry is “inactive”.

A further experiment shares this target. The experiment is described as follows: Antagonist activity at prostaglandin F2-alpha receptor in isolated Albino mouse ileum assessed as inhibition of PGF2alpha-induced spasmogenic effect at 5X10'-5 M preincubated for 3 mins followed by PGF2alpha challenge relative to control. Format: tissue-based. A digest of the protocol:
as §3
Regarding `CCCC1(CCC(=O)O)Cc2cc(OCc3ccccc3)c(OCc3ccccc3)cc2C1=O` (centres undefined), the inhibition is 90%.

The target is the same in another experiment. The experiment in a line: Antagonist activity at prostaglandin F2-alpha receptor in isolated Albino mouse ileum assessed as inhibition of KCl-induced spasmogenic effect at 5X10'-5 M preincubated for 3 mins followed by KCl challenge relative to control. It is filed as tissue-based. The essentials: as §2
Regarding `CCCC1(CCC(=O)O)Cc2cc(OCc3ccccc3)c(OCc3ccccc3)cc2C1=O` (centres undefined), the inhibition was 50%.

A further experiment has the same target. The experiment in a line: Antagonist activity at prostaglandin F2-alpha receptor in isolated Albino mouse ileum assessed as inhibition of acetylcholine-induced spasmogenic effect at 5X10'-5 M preincubated for 3 mins followed by acetylcholine challenge relative to control. It is filed as tissue-based. The essentials: as §1
Turning to `CCCC1(CCC(=O)O)Cc2cc(OCc3ccccc3)c(OCc3ccccc3)cc2C1=O` (centres undefined), the inhibition came out at 35%.

The target is the same in the next experiment. The experiment in a line: Antagonist activity at prostaglandin F2-alpha receptor in isolated Albino mouse ileum assessed as inhibition of PGF2alpha-induced spasmogenic effect at 3X10'-5 M preincubated for 3 mins followed by PGF2alpha challenge relative to control. It is filed as tissue-based. The essentials:
as §3
For `CCCC1(CCC(=O)O)Cc2cc(OCc3ccccc3)c(OCc3ccccc3)cc2C1=O` (centres undefined), the inhibition came out at 80%.

The next experiment has the same target. The experiment is described as follows: Antagonist activity at prostaglandin F2-alpha receptor in isolated Albino mouse ileum assessed as inhibition of acetylcholine-induced spasmogenic effect at 3X10'-5 M preincubated for 3 mins followed by acetylcholine challenge relative to control. It is filed as tissue-based. The essentials:
as §1
With `CCCC1(CCC(=O)O)Cc2cc(OCc3ccccc3)c(OCc3ccccc3)cc2C1=O` (centres undefined), the inhibition was below 20%.

For a further experiment the target is unchanged. The experiment in a line: Antagonist activity at prostaglandin F2-alpha receptor in isolated Albino mouse ileum assessed as inhibition of PGF2alpha-induced spasmogenic effect preincubated for 3 mins followed by PGF2alpha challenge followed by compound washout. It is filed as tissue-based. The essentials: as §3
Turning to `CCCC1(CCC(=O)O)Cc2cc3c(cc2C1=O)OCO3` (centres undefined), the inhibition result was “inactive”.

As to `CCCC1(CCC(=O)O)Cc2cc3c(cc2C1)OCO3`, the inhibition result was “inactive”.

Consider `CCCC1(CCC(=O)O)Cc2cc(OCc3ccccc3)c(OCc3ccccc3)cc2C1=O` (centres undefined), for which the inhibition result is “inactive”.

As to `CCCC1(CCC(=O)O)Cc2ccc(OC)cc2C1=O` (centres undefined), the inhibition entry was “inactive”.

The target is the same in a further experiment. The experiment is described as follows: Antagonist activity at prostaglandin F2-alpha receptor in isolated Albino mouse ileum assessed as inhibition of KCl-induced spasmogenic effect at 3X10'-5 M preincubated for 3 mins followed by KCl challenge relative to control. Format: tissue-based. The essentials:
as §2
In the case of `CCCC1(CCC(=O)O)Cc2cc(OCc3ccccc3)c(OCc3ccccc3)cc2C1=O` (centres undefined), the inhibition is 40%.

The target is the same in the next experiment. The experiment in a line: Antagonist activity at prostaglandin F2-alpha receptor in isolated Albino mouse ileum assessed as inhibition of acetylcholine-induced spasmogenic effect preincubated for 3 mins followed by acetylcholine challenge followed by compound washout. It is filed as tissue-based. The essentials:
as §1
On to `CCCC1(CCC(=O)O)Cc2cc3c(cc2C1=O)OCO3` (centres undefined), for which the inhibition result was “inactive”.

As for `CCCC1(CCC(=O)O)Cc2cc3c(cc2C1)OCO3`, the inhibition result was “inactive”.

As for `CCCC1(CCC(=O)O)Cc2cc(OCc3ccccc3)c(OCc3ccccc3)cc2C1=O` (centres undefined), the inhibition entry was “inactive”.

In the case of `CCCC1(CCC(=O)O)Cc2ccc(OC)cc2C1=O` (centres undefined), the inhibition result was “inactive”.

A further experiment has the same target. The experiment in a line: Antagonist activity at prostaglandin F2-alpha receptor in isolated Albino mouse ileum assessed as inhibition of KCl-induced spasmogenic effect preincubated for 3 mins followed by KCl challenge followed by compound washout. It is filed as tissue-based. The essentials: as §2
As for `CCCC1(CCC(=O)O)Cc2cc3c(cc2C1=O)OCO3` (centres undefined), the inhibition result was “inactive”.

For `CCCC1(CCC(=O)O)Cc2cc3c(cc2C1)OCO3`, the inhibition entry was “inactive”.

`CCCC1(CCC(=O)O)Cc2cc(OCc3ccccc3)c(OCc3ccccc3)cc2C1=O` (centres undefined): the inhibition entry was “inactive”.

On to `CCCC1(CCC(=O)O)Cc2ccc(OC)cc2C1=O` (centres undefined), for which the inhibition entry was “inactive”.

A further experiment shares this target. The experiment is described as follows: Antagonist activity at prostaglandin F2-alpha receptor in isolated Albino mouse ileum assessed as inhibition of acetylcholine-induced spasmogenic effect at 10^-3 M preincubated for 3 mins followed by acetylcholine challenge relative to control. Format: tissue-based. A digest of the protocol: as §1
Consider `CCCC1(CCC(=O)O)Cc2cc3c(cc2C1=O)OCO3` (centres undefined), for which the inhibition result is “Active”.

As to `CCCC1(CCC(=O)O)Cc2cc3c(cc2C1)OCO3`, the inhibition result is “Active”.

With `CCCC1(CCC(=O)O)Cc2cc(OCc3ccccc3)c(OCc3ccccc3)cc2C1=O` (centres undefined), the inhibition entry is “Active”.

As for `CCCC1(CCC(=O)O)Cc2ccc(OC)cc2C1=O` (centres undefined), the inhibition result was “Active”.

The target is the same in the next experiment. The experiment is described as follows: Antagonist activity at prostaglandin F2-alpha receptor in isolated Albino mouse ileum assessed as inhibition of KCl-induced spasmogenic effect at 10^-3 M preincubated for 3 mins followed by KCl challenge relative to control. Format: tissue-based. A digest of the protocol: as §2
For `CCCC1(CCC(=O)O)Cc2cc3c(cc2C1=O)OCO3` (centres undefined), the inhibition entry is “Active”.

For the compound `CCCC1(CCC(=O)O)Cc2cc3c(cc2C1)OCO3`, the inhibition entry was “Active”.

Regarding `CCCC1(CCC(=O)O)Cc2cc(OCc3ccccc3)c(OCc3ccccc3)cc2C1=O` (centres undefined), the inhibition result is “Active”.

As for `CCCC1(CCC(=O)O)Cc2ccc(OC)cc2C1=O` (centres undefined), the inhibition result is “Active”.

A further experiment has the same target. The experiment in a line: Antagonist activity at prostaglandin F2-alpha receptor in isolated Albino mouse ileum assessed as inhibition of PGF2alpha-induced spasmogenic effect at 10^-3 M preincubated for 3 mins followed by PGF2alpha challenge relative to control. Format: tissue-based. The essentials: as §3
Take `CCCC1(CCC(=O)O)Cc2cc3c(cc2C1=O)OCO3` (centres undefined): the inhibition entry is “Active”.

In the case of `CCCC1(CCC(=O)O)Cc2cc3c(cc2C1)OCO3`, the inhibition entry was “Active”.

As to `CCCC1(CCC(=O)O)Cc2cc(OCc3ccccc3)c(OCc3ccccc3)cc2C1=O` (centres undefined), the inhibition entry is “Active”.

`CCCC1(CCC(=O)O)Cc2ccc(OC)cc2C1=O` (centres undefined): the inhibition result was “Active”.
